According to ChEMBL document CHEMBL1143574, “N-[18F] fluoroethylpiperidin-4ylmethyl acetate, a novel lipophilic acetylcholine analogue for PET measurement of brain acetylcholinesterase activity” (J Med Chem, 2005):

test system: not listed separately; assay: (§1) Partition coefficient (logP) measured in a mixture of 1-octanol/phosphate buffer (0.1 M, pH 7.4); type: physicochemical; conditions: not given
How it was run: (§2)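 Labeled ester or metabolite added to 1:1 1-octanol/0.1 M phosphate buffer pH 7.4, shaken vigorously, equilibrated 1 h at room temperature. Phase radioactivity counted by gamma or liquid scintillation counter, purity checked by TLC. Value = organic/aqueous concentration ratio.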

| SMILES | logD |
| --- | --- |
| CC(=O)OC1CCN([11CH3])CC1 | -0.3 |
| CCC(=O)OC1CCN([11CH3])CC1 | -0.22 |
| CC(=O)OC1CCN(CC[18F])CC1 | -0.11 |
| CC(=O)OCC1CCN(CC[18F])CC1 | 0.04 |

test system: not listed separately; assay: First-order hydrolysis rate constant in rat cerebral cortical homogenate at a unit tissue concentration (g/mL) without inhibitor; type: ADME, tissue-based; conditions: not given
How it was run: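 Rat (Wistar, male, 8 wk, 210-230 g, n=3) cerebral cortex homogenized in ice-cold 0.1 M phosphate buffer pH 7.4 and diluted. Labeled ester (15 kBq) added to start reaction. Unchanged ester and metabolite separated by TLC and quantified by phosphor imaging. Rate = −ln(A2/A1)/(T2−T1)/C. Statistics by Games-Howell test.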

| SMILES | Total rate [min⁻¹] |
| --- | --- |
| CC(=O)OC1CCN([11CH3])CC1 | 1.73 |
| CCC(=O)OC1CCN([11CH3])CC1 | 0.41 |
| CC(=O)OC1CCN(CC[18F])CC1 | 0.1 |
| CC(=O)OCC1CCN(CC[18F])CC1 | 1.67 |

target: T1, Acetylcholinesterase (Rattus norvegicus) (UniProt P37136); assay: Specificity for rat brain acetylcholinesterase as rate of hydrolysis using BW284c51; conditions: tested as the 11C-labelled form
T1 sequence (whole entry): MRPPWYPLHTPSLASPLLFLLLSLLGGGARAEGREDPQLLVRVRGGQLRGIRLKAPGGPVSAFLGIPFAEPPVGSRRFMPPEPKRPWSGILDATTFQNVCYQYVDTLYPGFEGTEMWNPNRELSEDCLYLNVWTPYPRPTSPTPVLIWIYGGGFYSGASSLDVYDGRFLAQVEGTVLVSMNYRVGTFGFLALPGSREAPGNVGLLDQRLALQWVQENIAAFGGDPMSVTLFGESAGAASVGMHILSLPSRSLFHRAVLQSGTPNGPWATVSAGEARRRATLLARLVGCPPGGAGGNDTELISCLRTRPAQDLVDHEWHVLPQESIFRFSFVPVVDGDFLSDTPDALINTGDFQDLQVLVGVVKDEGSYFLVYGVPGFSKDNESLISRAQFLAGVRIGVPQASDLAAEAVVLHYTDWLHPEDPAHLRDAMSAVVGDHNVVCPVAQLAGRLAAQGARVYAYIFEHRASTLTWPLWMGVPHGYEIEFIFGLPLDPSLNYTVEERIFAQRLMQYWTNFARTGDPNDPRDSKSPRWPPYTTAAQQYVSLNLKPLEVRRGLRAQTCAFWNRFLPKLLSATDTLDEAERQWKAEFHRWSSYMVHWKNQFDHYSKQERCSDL
How it was run: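 Rat cerebral cortex homogenate (Wistar, male, 8 wk, n=3) in 0.1 M phosphate buffer pH 7.4, run with labeled ester (15 kBq) with or without BW284c51 (30 nM). Hydrolysis rate measured by TLC and phosphor imaging of remaining ester. Specificity = […].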

| SMILES | Specificity [%] |
| --- | --- |
| CCC(=O)OC1CCN(C)CC1 | 82 |
| CC(=O)OC1CCN(C)CC1 | 97 |

same assay, conditions: tested as the 18F-labelled form

| SMILES | Specificity [%] |
| --- | --- |
| CC(=O)OCC1CCN(CCF)CC1 | 86 |
| CC(=O)OC1CCN(CCF)CC1 | 65 |

test system: not listed separately; assay: as §1; type: physicochemical; conditions: not given; how it was run: as §2

| SMILES | logD |
| --- | --- |
| CC(=O)OC1CCN([11CH3])CC1 | -2.2 |
| CCC(=O)OC1CCN([11CH3])CC1 | -2.2 |
| CC(=O)OC1CCN(CC[18F])CC1 | -1.9 |
| CC(=O)OCC1CCN(CC[18F])CC1 | -1.3 |
